KCNK9 block: inhibitors of human KCNK9 two-pore domain potassium channel | Q9NPC2 | actives 1.2% (n = 310,000) | B-score at 10 µM | HEK293 KCNK9, FluxOR thallium flux fluorescence; stronger effect = lower value;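 active = ratio B-score over 3 SD below the library mean, with starting fluorescence within 5 SD of its mean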;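 note: negative B-score means less thallium flux so channel inhibition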
Target sequence (Q9NPC2 whole entry, looked up, the tested form may be a part): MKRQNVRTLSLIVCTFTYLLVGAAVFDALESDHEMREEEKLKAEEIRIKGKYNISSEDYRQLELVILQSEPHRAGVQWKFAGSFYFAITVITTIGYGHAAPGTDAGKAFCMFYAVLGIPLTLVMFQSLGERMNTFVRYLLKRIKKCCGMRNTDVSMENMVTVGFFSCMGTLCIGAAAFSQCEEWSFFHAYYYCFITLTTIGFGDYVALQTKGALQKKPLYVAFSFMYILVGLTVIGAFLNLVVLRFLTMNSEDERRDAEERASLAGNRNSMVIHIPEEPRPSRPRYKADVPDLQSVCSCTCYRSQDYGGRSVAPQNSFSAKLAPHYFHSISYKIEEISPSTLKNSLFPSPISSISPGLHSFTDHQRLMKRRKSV
hERG rescue: shields human hERG channel from block by proarrhythmic agents; CHO-hERG, FluxOR thallium flux, dofetilide IC70 present; activation (rescue from dofetilide block), less the hit threshold, % at 10 µM; actives 0.51% (n = 310,000); AID 1511;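 active = activation above the mean of controls blocked by dofetilide plus 5 SD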;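 note: thallium influx through hERG after potassium depolarization seen as dye fluorescence rise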
Kir21 block: inhibitors of mouse Kir2.1 inward-rectifier potassium channel | actives 0.85% (n = 310,000) | B-score at 10 µM | AID 1672 | P35561 | HEK293-Kir2.1, FluxOR thallium flux fluorescence; stronger effect = lower value;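 active = fluorescence ratio B-score at or below minus 3 SD of library scores, with starting-brightness B-score within 2 SD, cut at about -4.2 in these data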;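 note: channel flux triggered by added potassium and thallium sulfate stimulus; B-score of peak minus minimum fluorescence over baseline after thallium stimulus; more negative B-score means stronger Kir2.1 block with less thallium influx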
KCNQ1 inh: inhibitors of human KCNQ1 potassium channel; P51787; AID 2642; actives 1.3% (n = 310,000); B-score at 10 µM; CHO-K1 KCNQ1, FluxOR thallium flux fluorescence; stronger effect = higher value;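 active = compounds whose thallium flux B-score, printed positive for inhibition, exceeds three library SD while starting fluorescence stays within three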;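 note: channel opened by potassium depolarization with thallium stimulus after 20 min compound exposure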
KCNK3 inh: human KCNK3 channel inhibition, primary screen. CHO-KCNK3 thallium flux, FluxOR fluorescence; stronger effect = lower value. actives 0.84% (n = 340,000). AID 602410. B-score at 10 µM;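 active = B-score under library mean minus 4 SD, starting fluorescence ratio at most library mean plus 5 SD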;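 note: more negative B-score means stronger inhibition of thallium flux through KCNK3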
KCNQ1 act: potentiates or activates the human KCNQ1 potassium channel; CHO-K1 KCNQ1, thallium flux FluxOR fluorescence; stronger effect = higher value; actives 0.35% (n = 310,000); AID 2648; B-score at 10 µM; P51787;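 active = fluorescence ratio B-score, a plate-corrected score, at least three library SD, with initial intensity B-score within 5 SD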
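assay system = KCNQ1-transfected CHO-K1 cells | medium = assay buffer with matched DMSO | probe or stimulus = depolarizing K+/Tl+ stimulus, K2SO4 and Tl2SO4 each 12.5 mM in 5x stock | dosing = single dose | incubation = dye 90 min, compound 20 min, room temperature | detection = kinetic FluxOR fluorescence, 10 s baseline plus 110 s post-stimulus | evaluation = ratio B score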
The depositor's hits bear a star; i = inactive; · = no result given. A selection: hits, their analogues and other compounds. The true share with any hit is near 3.7%.

SMILES	KCNK9 block	hERG rescue	Kir21 block	KCNQ1 inh	KCNK3 inh	KCNQ1 act
C/C=C/c1ccc(OCC(O)CNCCc2ccc(OC)cc2)c(OC)c1 (configuration not stated)	i	-11	-6*	i	i	i
NC(=O)CSc1nc2ccccc2c(=O)n1Cc1ccco1	i	-5	-0.9	i	i	i
COc1cccc(C(CNC(=O)C2CCN(C(=O)Nc3ccccc3)CC2)N(C)C)c1 (configuration not stated)	·	·	·	·	i	·
COc1ccc(N(CC(=O)NCc2ccc3c(c2)OCO3)S(=O)(=O)c2ccc(O)c(C(=O)O)c2)cc1	·	·	·	·	i	·
CC(C)c1ccc(S(=O)(=O)Nc2ccc(SC(F)F)cc2)cc1	i	-8	0.07	i	i	i
CCCCn1c(N)c(N(CCOC)C(=O)c2cnc(C)cn2)c(=O)[nH]c1=O	i	-4	0.01	i	i	i
CCN(C(=O)COC(=O)C(Cc1ccccc1)N1C(=O)c2ccccc2C1=O)C1CCS(=O)(=O)C1 (configuration not stated)	i	-8	-0.07	i	i	8*
CN(C)S(=O)(=O)c1ccc(Cl)c(NC(=O)CN2C(=O)NC3(CCc4ccccc43)C2=O)c1 (configuration not stated)	·	·	·	·	i	·
CCc1ccc(/C=C2\Oc3c(ccc(O)c3CN3CCN(CCO)CC3)C2=O)cc1	i	-29	-5.4	11*	i	i
Nc1nc(SCC(=O)N2CCCC2)[nH]c(=O)c1NC(=O)c1cccs1	i	-8	-0.03	i	i	i
Cc1ccc(NC(=O)C2CCN(c3ncnc4sc(C)c(C)c34)CC2)cc1S(=O)(=O)N(C)C	i	-12	1.9	i	i	i
C/C=C(/C)C(=O)O[C@@H]1c2c(ccc3ccc(=O)oc23)OC(C)(C)[C@@H]1OC(=O)/C(C)=C\C	-7.4*	-6	0.43	i	i	i
CCCNC(=O)c1ccccc1NC(=O)c1ccc(CSc2ccccc2)cc1	i	-3	0.2	6*	i	i
CN(C(=O)C(Cl)Cl)c1ccc(OC(=O)c2ccco2)cc1	i	-4	-4.7*	i	i	i
CC(=O)c1cccc(N=c2scc(-c3ccc(S(=O)(=O)N4CCOCC4)cc3)n2CCO)c1	i	-17	0.16	7*	i	i
O=c1[nH]c(-c2cccnc2)nc2sc(-c3ccccc3)cc12	i	6.9*	-0.56	i	i	i
c1cnc2nc(-c3ccc4c(c3)OCO4)cn2c1	i	-10	-1.3	i	i	i
O=C(CC(Cc1ccccc1)C(=O)O)Nc1ccc(Cl)c(Cl)c1 (configuration not stated)	i	-2	-0.76	i	i	i
N=C1/C(=C\c2ccc(-c3cccc(Cl)c3)o2)C(=O)N=C2SC=C(c3ccccc3)N12	i	-5	0.98	i	i	8*
Cc1cc(C)c(C(=O)COC(=O)CCn2c(C)csc2=O)cc1C	i	-10	-4.5*	i	i	i
Cc1c(Br)cccc1NC(=O)c1sccc1-n1cccc1	i	3	0.05	i	i	i
Cc1ccccc1C1CC(=O)c2ccccc2C1C (configuration not stated)	·	·	·	·	i	·
C=C1[C@@H](O)[C@H](CC(C)C)N(Cc2ccccc2Br)S1(=O)=O	·	·	·	·	i	·
Cc1cc(C(=O)N2CCc3c([nH]c4ccccc34)C2c2cccc(Cl)c2)nn1C (configuration not stated)	-7.4*	-2	-0.06	i	i	i
COc1ccc(/C=N/Nc2cc(C)nc3c(C)cccc23)cc1	i	-26	-0.72	6*	i	i
O=[N+]([O-])c1ccccc1OCCNCc1ccccc1	i	7.2*	-1.8	i	i	i
COc1ccc(N(Cc2cc3ccccc3[nH]c2=O)S(=O)(=O)c2ccc(OC)cc2)cc1	-7.2*	-10	0.62	i	i	i
Cc1ccc(N=Cc2c(O)c3ccccc3oc2=O)cc1F	i	-6	-2.1	i	i	i
COc1cccc(C=NCC(C)N=Cc2cccc(OC)c2O)c1O (configuration not stated)	i	5.2*	0.12	i	i	i

Bioassay records (PubChem)
